Results reported in ChEMBL document CHEMBL4715736, “Identification of anticancer agents based on the thieno[2,3-b]pyridine and 1H-pyrazole molecular scaffolds” (2016).

Tests used:
Format in all cases: functional
[1] = test system: SNB-75; test: Growth inhibition of human SNB-75 cells assessed as cell growth at 0.1 uM incubated for 48 hrs by sulforhodamine B assay relative to control; details: read-out: Activity
[2] = test system: A549; test: Growth inhibition of human A549/ATCC cells assessed as cell growth at 0.1 uM incubated for 48 hrs by sulforhodamine B assay relative to control; details: read-out: Activity
In short: (§1)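 NCI Developmental Therapeutics Program NCI60 panel. Compounds that were active in the 10 µM one-dose screen went on to dose–response testing. Growth at each concentration is expressed relative to untreated control (100%). GI50 (concentration giving 50% of maximal inhibition of proliferation) and TGI (concentration giving total growth inhibition) were derived from the curves.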

[3] = test system: SR; test: Growth inhibition of human SR cells assessed as cell growth at 100 uM incubated for 48 hrs by sulforhodamine B assay relative to control; details: read-out: Activity
[4] = test system: COLO 205; test: Growth inhibition of human COLO 205 cells incubated for 48 hrs by sulforhodamine B assay; in short: as §1
[5] = test system: HT-29; test: Growth inhibition of human HT-29 cells incubated for 48 hrs by sulforhodamine B assay
In short: (§2)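 NCI60 panel at the NCI Developmental Therapeutics Program. Only compounds active in the 10 µM screen went to dose-response testing. GI50, the concentration giving 50% of maximal inhibition of proliferation, and TGI, the concentration giving total growth inhibition, were derived from the dose-response curves.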

[6] = test system: HOP-92; test: Growth inhibition of human HOP-92 cells assessed as cell growth at 100 uM incubated for 48 hrs by sulforhodamine B assay relative to control; details: read-out: Activity
[7] = test system: SK-OV-3; test: Growth inhibition of human SK-OV-3 cells incubated for 48 hrs by sulforhodamine B assay; details: for CC50: read-out: LC50 (the source's name)
In short: (§3)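 NCI DTP 60-line human tumour panel. Dose-response curves were run only for ligands active in the initial 10 µM screen. GI50 (concentration giving 50% of maximal inhibition of proliferation) and TGI (concentration giving total growth inhibition) were derived from these curves.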

[8] = test system: A498; test: Growth inhibition of human A498 cells assessed as cell growth at 0.1 uM incubated for 48 hrs by sulforhodamine B assay relative to control; details: read-out: Activity; in short: as §1
[9] = test system: SF-295; test: Growth inhibition of human SF-295 cells assessed as cell growth at 100 uM incubated for 48 hrs by sulforhodamine B assay relative to control; details: read-out: Activity
[10] = test system: Hs-578T; test: Growth inhibition of human Hs-578T cells assessed as cell growth at 0.01 uM incubated for 48 hrs by sulforhodamine B assay relative to control; details: read-out: Activity
[11] = test system: SW-620; test: Growth inhibition of human SW-620 cells assessed as cell growth at 0.1 uM incubated for 48 hrs by sulforhodamine B assay relative to control; details: read-out: Activity
[12] = test system: RPMI-8226; test: Growth inhibition of human RPMI-8226 cells assessed as cell growth at 0.01 uM incubated for 48 hrs by sulforhodamine B assay relative to control; details: read-out: Activity
[13] = test system: K562; test: Growth inhibition of human K562 cells incubated for 48 hrs by sulforhodamine B assay; in short: as §2
[14] = test system: M14; test: Growth inhibition of human M14 cells assessed as cell growth at 100 uM incubated for 48 hrs by sulforhodamine B assay relative to control; details: read-out: Activity
[15] = test system: SN12C; test: Growth inhibition of human SN12C cells assessed as cell growth at 1 uM incubated for 48 hrs by sulforhodamine B assay relative to control; details: read-out: Activity
[16] = test system: T47D; test: Growth inhibition of human T47D cells incubated for 48 hrs by sulforhodamine B assay; details: for CC50: read-out: LC50 (the source's name); in short: as §3
[17] = test system: RXF 393; test: Growth inhibition of human RXF 393 cells incubated for 48 hrs by sulforhodamine B assay; details: for CC50: read-out: LC50 (the source's name); in short: as §3
[18] = test system: ACHN; test: Growth inhibition of human ACHN cells incubated for 48 hrs by sulforhodamine B assay; details: for CC50: read-out: LC50 (the source's name); in short: as §1
[19] = test system: MDA-MB-435; test: Growth inhibition of human MDA-MB-435 cells assessed as cell growth at 0.1 uM incubated for 48 hrs by sulforhodamine B assay relative to control; details: read-out: Activity
[20] = test system: A498; test: Growth inhibition of human A498 cells assessed as cell growth at 100 uM incubated for 48 hrs by sulforhodamine B assay relative to control; details: read-out: Activity; in short: as §1
[21] = test system: RPMI-8226; test: Growth inhibition of human RPMI-8226 cells assessed as cell growth at 0.1 uM incubated for 48 hrs by sulforhodamine B assay relative to control; details: read-out: Activity
[22] = test system: UACC-257; test: Growth inhibition of human UACC-257 cells assessed as cell growth at 0.1 uM incubated for 48 hrs by sulforhodamine B assay relative to control; details: read-out: Activity
[23] = test system: A498; test: Growth inhibition of human A498 cells assessed as cell growth at 1 uM incubated for 48 hrs by sulforhodamine B assay relative to control; details: read-out: Activity; in short: as §1
[24] = test system: SF-268; test: Growth inhibition of human SF-268 cells incubated for 48 hrs by sulforhodamine B assay; in short: as §3
[25] = test system: MCF7; test: Growth inhibition of human MCF7 cells assessed as cell growth at 0.1 uM incubated for 48 hrs by sulforhodamine B assay relative to control; details: read-out: Activity
[26] = test system: NCI/ADR-RES; test: Growth inhibition of human NCI/ADR-RES cells incubated for 48 hrs by sulforhodamine B assay; details: for CC50: read-out: LC50 (the source's name); in short: as §2
[27] = test system: K562; test: Growth inhibition of human K562 cells assessed as cell growth at 0.01 uM incubated for 48 hrs by sulforhodamine B assay relative to control; details: read-out: Activity
[28] = test system: HCT-15; test: Growth inhibition of human HCT-15 cells assessed as cell growth at 0.1 uM incubated for 48 hrs by sulforhodamine B assay relative to control; details: read-out: Activity
[29] = test system: SN12C; test: Growth inhibition of human SN12C cells assessed as cell growth at 0.1 uM incubated for 48 hrs by sulforhodamine B assay relative to control; details: read-out: Activity
[30] = test system: SK-MEL-5; test: Growth inhibition of human SK-MEL-5 cells assessed as cell growth at 100 uM incubated for 48 hrs by sulforhodamine B assay relative to control; details: read-out: Activity
[31] = test system: MDA-MB-435; test: Growth inhibition of human MDA-MB-435 cells assessed as cell growth at 0.01 uM incubated for 48 hrs by sulforhodamine B assay relative to control; details: read-out: Activity
[32] = test system: HCT-116; test: Growth inhibition of human HCT-116 cells assessed as cell growth at 100 uM incubated for 48 hrs by sulforhodamine B assay relative to control; details: read-out: Activity
[33] = test system: SNB-19; test: Growth inhibition of human SNB-19 cells incubated for 48 hrs by sulforhodamine B assay; in short: as §3
[34] = test system: SK-MEL-2; test: Growth inhibition of human SK-MEL-2 cells assessed as cell growth at 1 uM incubated for 48 hrs by sulforhodamine B assay relative to control; details: read-out: Activity

CCc1ccccc1NC(=O)c1sc2nc3c(cc2c1N)C(=O)CCC3
growth at 0.1 µM [1]: 73%
growth at 0.1 µM [2]: 88%
growth at 100 µM [3]: 2%
GI50 [4]: 0.252 µM
LC50 (concentration killing 50% of cells) [4]: > 100 µM
TGI [4]: 19.8 µM
GI50 [5]: 0.372 µM
LC50 [5]: > 100 µM
TGI [5]: 29.5 µM
growth at 100 µM [6]: -6%
GI50 [7]: 0.537 µM
TGI [7]: 75.7 µM
CC50 [7]: > 100 µM
growth at 0.1 µM [8]: 72%
growth at 100 µM [9]: -2%
growth at 0.01 µM [10]: 93%
growth at 0.1 µM [11]: 83%
growth at 0.01 µM [12]: 100%
GI50 [13]: 0.203 µM
LC50 (concentration killing 50% of cells) [13]: > 100 µM
TGI [13]: > 100 µM
growth at 100 µM [14]: 7%
growth at 1 µM [15]: 40%
GI50 [16]: 0.431 µM
TGI [16]: ≥ 100 µM
CC50 [16]: > 100 µM
GI50 [17]: 0.163 µM
TGI [17]: 0.777 µM
CC50 [17]: > 100 µM
GI50 [18]: 0.0188 µM
TGI [18]: > 100 µM
CC50 [18]: > 100 µM
growth at 0.1 µM [19]: 29%
growth at 100 µM [20]: -10%
growth at 0.1 µM [21]: 96%
growth at 0.1 µM [22]: 79%
growth at 1 µM [23]: -14%
GI50 [24]: 10.1 µM
LC50 (concentration killing 50% of cells) [24]: > 100 µM
TGI [24]: > 100 µM
growth at 0.1 µM [25]: 83%
GI50 [26]: 0.367 µM
TGI [26]: 39.2 µM
CC50 [26]: > 100 µM
growth at 0.01 µM [27]: 104%
growth at 0.1 µM [28]: 74%
growth at 0.1 µM [29]: 88%
growth at 100 µM [30]: 2%
growth at 0.01 µM [31]: 92%
growth at 100 µM [32]: 6%
GI50 [33]: 0.763 µM
LC50 [33]: > 100 µM
TGI [33]: > 100 µM
growth at 1 µM [34]: 31%

Cc1ccc(NC(=O)c2sc3nc4c(cc3c2N)C(=O)CCC4)cc1C
growth at 0.1 µM [1]: 70%
growth at 0.1 µM [2]: 98%
growth at 100 µM [3]: -14%
GI50 [4]: 0.272 µM
LC50 (concentration killing 50% of cells) [4]: ≥ 100 µM
TGI [4]: 11.4 µM
GI50 [5]: 0.399 µM
LC50 [5]: > 100 µM
TGI [5]: ≥ 100 µM
growth at 100 µM [6]: 2%
GI50 [7]: 0.534 µM
TGI [7]: > 100 µM
CC50 [7]: > 100 µM
growth at 0.1 µM [8]: 78%
growth at 100 µM [9]: 12%
growth at 0.01 µM [10]: 93%
growth at 0.1 µM [11]: 95%
growth at 0.01 µM [12]: 99%
GI50 [13]: 0.468 µM
LC50 (concentration killing 50% of cells) [13]: > 100 µM
TGI [13]: 35 µM
growth at 100 µM [14]: 4%
growth at 1 µM [15]: 41%
GI50 [16]: 0.444 µM
TGI [16]: ≥ 100 µM
CC50 [16]: > 100 µM
GI50 [17]: 0.222 µM
CC50 [17]: > 100 µM
GI50 [18]: 0.0239 µM
TGI [18]: > 100 µM
CC50 [18]: > 100 µM
growth at 0.1 µM [19]: 60%
growth at 100 µM [20]: -17%
growth at 0.1 µM [21]: 97%
growth at 0.1 µM [22]: 92%
growth at 1 µM [23]: -17%
GI50 [24]: 3.07 µM
LC50 (concentration killing 50% of cells) [24]: > 100 µM
TGI [24]: > 100 µM
growth at 0.1 µM [25]: 86%
GI50 [26]: 0.658 µM
TGI [26]: > 100 µM
CC50 [26]: > 100 µM
growth at 0.01 µM [27]: 114%
growth at 0.1 µM [28]: 90%
growth at 0.1 µM [29]: 96%
growth at 100 µM [30]: -57%
growth at 0.01 µM [31]: 95%
growth at 100 µM [32]: 8%
GI50 [33]: 0.558 µM
LC50 [33]: > 100 µM
TGI [33]: > 100 µM
growth at 1 µM [34]: 22%
